“Also recorded” adds a separate entry of the source. Like-named read-outs stand apart in the source and are kept apart here.

The test system of series [1] is iPSC-derived human spinal motor neurons. It is filed as cell-based.
Series [2] relates to iPSC-derived human cortical glutamatergic neurons. It is filed as cell-based.
In series [3] the test system is GFP-labeled iPSC-derived human neurons. It is filed as cell-based.
Series [4] relates to LUHMES. The conditions noted are these: NeuriTox test, IC50 (viability/neurite area) ratio ≥4; ref Delp et al., 2018; cited from earlier work.
The subject of series [5] is iPSC-derived human spinal motor neurons. Briefly: Cell viability / cytotoxicity. It is filed as cell-based. Summed up: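 GFP-expressing iPSC-derived motor neurons were seeded at 800 cells/well on PDL-coated 1536-well plates and grown 40 h at 37 °C. Test compound was then added at 11 concentrations (1.56 nM–92 μM, 1:3) and exposed 24 and 48 h. Cells were counted as number of objects from GFP high-content images (488/530 nm, 20×, four fields/well). Values were normalized to 46 μM rotenone (−100%) and 0.46% DMSO (0%), in triplicate.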

Series [6] deals with PeriTox test cells. The conditions noted are these: IC50 (viability/neurite area) ratio ≥3, ref Delp et al., 2018; cited from earlier work.
The mark [7] stands for this setting: motor neurons, active at either 24 or 48 hours, 1.56 nM to 92 μM.
Setting [8] is: cortical neurons, active at either 24 or 48 hours, 1.56 nM to 92 μM.
The mark [9] stands for this setting: cortical and/or motor neurons, not specified, 24 or 48 hours, up to 92 μM.
The mark [10] stands for this setting: cortical neurons, 24 hours of treatment.
The mark [11] stands for this setting: cortical neurons, 48 hours of treatment.

For `Brc1ccc(Oc2ccc(Br)cc2Br)c(Br)c1` [2,2′,4,4′-tetrabromodiphenyl ether], the “neurite outgrowth inhibition (activity call)” value is “affected” in series [1] (setting [7]); “inhibited” in series [1] (motor neurons, active at either 24 or 48 hours, 1.56 nM to 92 μM, listed as 2,2’,4,4’-tetrabromodiphenyl ether); “only affected neurite outgrowth in motor neurons” in series [2] (setting [8]).

Take `CCCCC(CC)COC(=O)c1cc(Br)c(Br)c(Br)c1Br` (stereo not drawn) [2-ethylhexyl-2,3,4,5-tetrabromobenzoate]: the “neurite outgrowth inhibition in this study (activity call)” value in series [3] (setting [9]) is “inhibit neurite outgrowth”.

For the molecule `CC(C)(c1cc(Br)c(O)c(Br)c1)c1cc(Br)c(O)c(Br)c1` [3,3’,5,5’-tetrabromobisphenol A], in series [2] (setting [8]), the “neurite outgrowth inhibition (activity call)” value is given as “inhibited”. In the case of `COc1cc2c(c(OC)c1OC)-c1ccc(OC)c(=O)cc1[C@@H](NC(C)=O)CC2` [Colchicine], the “neurite outgrowth inhibition (activity call)” value in series [1] (setting [7]) and in series [2] (setting [8]) was “inhibited” each time. Turning to `CC/C(=C(/CC)c1ccc(O)cc1)c1ccc(O)cc1` [Diethylstilbestrol], the “selective effect on neurite outgrowth” value in series [4] is “selective effects”. As to `O=C1O[C@H]([C@@H](O)CO)C(O)=C1O` [L-ascorbic acid], in series [5], the cytotoxicity entry was “cytotoxic”. For the same molecule, the “neurite outgrowth inhibition in this study (activity call)” value in series [3] (setting [9]) is given as “inhibitor of neurite outgrowth”. As for `CCCCCC` [N-hexane, n-hexane], the “neurite outgrowth inhibition in this study (activity call)” value in series [3] is given as “not have been active”. For `CC(C)[C@@H]1NC(=O)[C@H](C)OC(=O)[C@@H](C(C)C)NC(=O)[C@@H](C(C)C)OC(=O)[C@H](C(C)C)NC(=O)[C@H](C)OC(=O)[C@@H](C(C)C)NC(=O)[C@@H](C(C)C)OC(=O)[C@H](C(C)C)NC(=O)[C@H](C)OC(=O)[C@@H](C(C)C)NC(=O)[C@@H](C(C)C)OC1=O` [Valinomycin], the “selective effect on neurite outgrowth in this study” value in series [3] (neuron type not specified) is “selective effects”. The “selective effect on neurite outgrowth” value in series [4] and in series [6] was “selective effects” each time.

For `c1ccc2cc3ccccc3cc2c1` [anthracene], the “neurite outgrowth inhibition (activity call)” value in series [1] (setting [7]) is listed as “affected”; in series [2] (setting [8]), “only affected neurite outgrowth in motor neurons”. `CN(C)c1ccc(C(=N)c2ccc(N(C)C)cc2)cc1.Cl` [auramine O]: the “neurite outgrowth inhibition in this study (activity call)” value in series [3] (setting [9]) is “inhibit neurite outgrowth”. Turning to `c1ccc2c(c1)-c1cccc3c1c-2cc1ccccc13` [benzo (b) fluoranthene], in series [2], the “neurite outgrowth inhibition (activity call)” value is “active”.

Consider `Oc1ccc(C(c2ccc(O)cc2)(C(F)(F)F)C(F)(F)F)cc1` [bisphenol AF], for which, in series [2] (setting [8]), the “neurite outgrowth inhibition (activity call)” value is “inhibitory effects; also recorded: inhibited”. The “neurite outgrowth inhibition in this study (activity call)” value in series [3] (setting [9]) is listed as “inhibit neurite outgrowth”. For the molecule `CC(C)(c1ccc(O)cc1)c1ccc(O)cc1` [bisphenol A], the “neurite outgrowth inhibition (activity call)” value in series [2] (setting [10]) is reported as “not active”; in series [2] (setting [11]), “active; also recorded: inhibitory effects”. On to `Cn1c(=O)c2c(ncn2C)n(C)c1=O` [caffeine], for which the “neurite outgrowth inhibition (activity call)” value in series [1] is “inhibited; also recorded: affected”; in series [2], “only affected neurite outgrowth in motor neurons”. In addition, in series [3] (setting [9]), the “neurite outgrowth inhibition in this study (activity call)” value is on record as “inhibit neurite outgrowth”. On to `CC1(C)[C@H](C(=O)O[C@H](C#N)c2cccc(Oc3ccccc3)c2)[C@@H]1C=C(Br)Br` [deltamethrin], for which the “neurite outgrowth inhibition (activity call)” value in series [2] (setting [10]) is “not active”; in series [2] (setting [11]), “active; also recorded: inhibitory effects”. Consider `C[C@]12CC[C@@H]3c4ccc(O)cc4CC[C@H]3[C@@H]1CC[C@@H]2O` [estradiol], for which the “neurite outgrowth inhibition in this study (activity call)” value in series [3] (setting [9]) was “inhibit neurite outgrowth”. On to `CCCCC(CC)COP(=O)(Oc1ccccc1)Oc1ccccc1` (stereo not drawn) [ethylhexyl diphenyl phosphate, 2-ethylhexyl diphenyl phosphate], for which, in series [2] (setting [10]), the “neurite outgrowth inhibition (activity call)” value is listed as “active”. On to `CC(=O)[O-].CC(=O)[O-].O.O.O.[Pb+2]` [lead (II) acetate trihydrate], for which the “neurite outgrowth inhibition in this study (activity call)” value in series [3] (setting [9]) is “inhibit neurite outgrowth”. For the molecule `[CH3][Hg][Cl]` [methyl mercuric (II) chloride], the “neurite outgrowth inhibition (activity call)” value in series [1] (setting [7]) and in series [2] (setting [8]) was “inhibited” in each case. Take `CCOP(=S)(OCC)Oc1ccc([N+](=O)[O-])cc1` [parathion]: the “neurite outgrowth inhibition (activity call)” value in series [2] (setting [8]) is listed as “inhibitory effects; also recorded: inhibited”. On to `CCC1(c2ccccc2)C(=O)NC(=O)NC1=O` [phenobarbital], for which the “neurite outgrowth inhibition in this study (activity call)” value in series [3] (setting [9]) is given as “not be active”.

With `C=C(C)[C@H]1Cc2c(ccc3c2O[C@@H]2COc4cc(OC)c(OC)cc4[C@@H]2C3=O)O1` [rotenone], the “neurite outgrowth inhibition (activity call)” value in series [1] (setting [7]) and in series [2] (setting [8]) was “inhibited neurite outgrowth in a concentration dependent manner” each time. The “selective effect on neurite outgrowth” value in series [4] was “selective effects”. On to `CC(C)(C)C(O)(CCc1ccc(Cl)cc1)Cn1cncn1` (stereo not drawn) [tebuconazole], for which the “neurite outgrowth inhibition (activity call)” value in series [2] (setting [10]) is “not active”; in series [2] (setting [11]), “active; also recorded: inhibitory effects”.

The values are drawn from paper PMC9444042 (Neurotoxicology, 2021).
